Results reported in ChEMBL document CHEMBL1151692, “Substituted hippurates and hippurate analogs as substrates and inhibitors of peptidylglycine alpha-hydroxylating monooxygenase (PHM)” (Bioorg Med Chem, 2008).
Where a SMILES comes first, the peptide text is derived from it. [ ]: non-standard residue; d: D form. The star is where a group is joined. Dansyl = CN(C)c1cccc2c(S(=O)(=O)*)cccc12; pGlu = O=C1CC[C@@H](C(=O)O)N1; Boc = CC(C)(C)OC(=O)*; Bz = O=C(c1ccccc1)*; ClAc = O=C(CCl)*; NHOH = ON*

Legend:
[1] = target: T1, Peptidylglycine alpha-amidating monooxygenase (Rattus norvegicus) (UniProt P14925); assay: Activity of rat recombinant peptidylglycine alpha-amidating monooxygenase assessed as stimulation of oxygen consumption
T1 sequence (whole entry): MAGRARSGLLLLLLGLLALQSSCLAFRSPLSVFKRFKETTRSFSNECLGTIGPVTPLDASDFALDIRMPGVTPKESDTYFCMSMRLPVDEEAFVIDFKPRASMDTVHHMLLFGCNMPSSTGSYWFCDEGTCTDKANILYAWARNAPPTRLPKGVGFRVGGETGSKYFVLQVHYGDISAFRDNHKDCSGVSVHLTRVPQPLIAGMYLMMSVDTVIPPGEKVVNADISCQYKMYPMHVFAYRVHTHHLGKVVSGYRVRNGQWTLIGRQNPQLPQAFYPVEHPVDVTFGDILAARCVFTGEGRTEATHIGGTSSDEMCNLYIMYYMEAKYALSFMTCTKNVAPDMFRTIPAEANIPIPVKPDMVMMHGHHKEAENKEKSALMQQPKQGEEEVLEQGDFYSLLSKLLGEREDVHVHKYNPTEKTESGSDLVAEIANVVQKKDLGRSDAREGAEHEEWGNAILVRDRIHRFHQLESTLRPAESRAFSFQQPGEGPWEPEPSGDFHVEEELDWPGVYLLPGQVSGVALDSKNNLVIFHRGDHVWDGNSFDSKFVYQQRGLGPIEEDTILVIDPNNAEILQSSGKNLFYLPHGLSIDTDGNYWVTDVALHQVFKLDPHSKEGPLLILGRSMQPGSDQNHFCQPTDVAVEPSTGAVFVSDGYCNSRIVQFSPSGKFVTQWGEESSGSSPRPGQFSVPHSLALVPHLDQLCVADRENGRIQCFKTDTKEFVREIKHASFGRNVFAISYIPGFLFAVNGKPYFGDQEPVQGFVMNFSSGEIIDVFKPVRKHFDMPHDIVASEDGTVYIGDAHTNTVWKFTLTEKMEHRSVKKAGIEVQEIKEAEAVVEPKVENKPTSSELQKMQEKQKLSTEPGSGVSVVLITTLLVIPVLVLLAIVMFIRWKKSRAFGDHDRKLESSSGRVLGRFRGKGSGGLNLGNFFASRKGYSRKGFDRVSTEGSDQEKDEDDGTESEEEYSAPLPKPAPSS

[2] = target: T1, Peptidylglycine alpha-amidating monooxygenase (Rattus norvegicus); assay: Ratio of Vm(app) to Km(app) for rat recombinant peptidylglycine alpha-amidating monooxygenase
How it was run: (§1)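 Recombinant rat type A medullary thyroid carcinoma PAM (bifunctional), 15–50 μg, in 100 mM MES/NaOH pH 6.0, 30 mM NaCl, 1% ethanol, 0.001% Triton X-100, 10 μg/mL catalase, 1.0 μM Cu(NO3)2, 5.0 mM ascorbate, ~200 μM O2, 37 °C. Substrate generally 0.3–5.0 KM,app. Initial O2 consumption rates read by oxygen monitor and fit to Michaelis–Menten.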

[3] = target: T1, Peptidylglycine alpha-amidating monooxygenase (Rattus norvegicus); assay: Ratio of Vm(app) to Km(app) for rat recombinant peptidylglycine alpha-amidating monooxygenase relative to hippuric acid; how it was run: as §1
[4] = target: peptidylglycine alpha-amidating monooxygenase (Rattus norvegicus) (UniProt P14925); assay: Inhibition of rat peptidylamidoglycolate lyase assessed as ascorbate-independent dealkylation of alpha-hydroxy-hipurate; parameters: concentration or dose not given beside the values; settings: for inhibition: concentration not given here
[5] = target: T1, Peptidylglycine alpha-amidating monooxygenase (Rattus norvegicus); assay: Inhibition of rat recombinant peptidylglycine alpha-amidating monooxygenase assessed as inhibition of N-dansyl-Tyr-Val-Gly amidation
[6] = target: T1, Peptidylglycine alpha-amidating monooxygenase (Rattus norvegicus); assay: Inhibition of rat recombinant peptidylglycine alpha-amidating monooxygenase in presence of DMSO

| SMILES | Vmax(app) [1] [s⁻¹] | Ratio [2] | Activity [3] | also measured |
| --- | --- | --- | --- | --- |
| O=C(O)CNC(=S)Cc1ccccc1 | 2.4 | 1 ×10⁵ /M/s | 16 |  |
| Cc1ccc(C(=S)SCC(=O)O)cc1 |  |  |  | inhibition [4]: < 5% |
| CC(NC(=S)c1ccccc1)C(=O)O (stereo not given) |  |  |  | inhibition [4]: < 5% |
| O=C(O)CNC(=O)CNC(=O)CNC(=O)c1ccccc1 (Bz-Gly-Gly-Gly-OH) | 8.8 | 2.9 ×10⁴ /M/s | 4.7 |  |
| O=C(O)CNC(=O)c1c(F)cccc1F | 4.3 | 2.3 ×10² /M/s | 0.04 |  |
| O=C(O)CNC(=O)/C=C/c1ccco1 | 3.4 | 2.8 ×10³ /M/s | 0.45 |  |
| O=C(O)CSc1ccccc1 |  |  |  | inhibition [4]: < 5% |
| O=C(O)CNC(=O)c1ccc(Br)cc1 | 2.5 | 4.9 ×10³ /M/s | 0.8 |  |
| Cc1ccccc1C(=O)NCC(=O)O | 7.9 | 1.8 ×10³ /M/s | 0.3 |  |
| O=C(O)CNC(=O)[C@@H]1CCC(=O)N1 ([pGlu]-Gly-OH) | 9.3 | 3 ×10⁴ /M/s | 4.8 |  |
| CC(=O)N[C@H](C)C(=O)O | 1.3 | 0.95 M⁻¹ s⁻¹ |  |  |
| O=C(O)CONC(=O)c1ccccc1 |  |  |  | inhibition [4]: < 5% |
| O=C(O)CNC(=O)/C=C/c1ccccc1 | 8.4 | 3.6 ×10⁴ /M/s | 5.8 |  |
| CC(Cc1ccccc1)C(=O)NCC(=O)O (stereo not given) | 18 | 4.3 ×10³ /M/s | 0.69 |  |
| O=C(O)CCSC(=S)Nc1ccccc1 |  |  |  | inhibition [4]: < 5% |
| O=C(O)CNC(=O)c1ccc(O)cc1 | 5.8 | 3.5 ×10³ /M/s | 0.6 |  |
| Cc1cccc(C(=O)NCC(=O)O)c1 | 6.4 | 4.7 ×10³ /M/s | 0.8 |  |
| O=C(O)CNC(=O)c1ccc(C(F)(F)F)cc1 | 2.8 | 3.6 ×10³ /M/s | 0.6 |  |
| O=C(O)CNC(=O)CCCCc1ccccc1 | 12 | 7.6 ×10⁴ /M/s | 12 |  |
| Nc1ccc(C(=O)NCC(=O)O)cc1 | 5.6 | 2.2 ×10³ /M/s | 0.4 |  |
| O=C(O)CNC(=O)CNC(=O)CCl (ClAc-Gly-Gly-OH) | 8.9 | 2.1 ×10⁴ /M/s | 3.3 |  |
| CC(=O)NCC(=O)O |  |  | 0.1 |  |
| CCCCCCCCCCCC(=S)SCC(=O)O |  |  |  | inhibition [4]: < 5% |
| O=C(O)CNC(=O)c1ccc(Cl)cc1 | 4.1 | 6.6 ×10³ /M/s | 1.1 |  |

| SMILES | Vmax(app) [1] [s⁻¹] | Ratio [2] | Activity [3] | also measured |
| --- | --- | --- | --- | --- |
| O=C(O)CNCc1ccccc1 |  |  |  | inhibition [4]: < 5% |
| O=C(O)CNC(=O)OCc1ccccc1 | 8.6 | 1.5 ×10⁴ /M/s | 2.4 |  |
| O=C(O)CNC(=O)SCc1ccccc1 | 0.69 | 1.2 ×10⁴ /M/s | 1.9 |  |
| CCCc1ccc(C(=O)NCC(=O)O)cc1 | 5.1 | 4.2 ×10³ /M/s | 0.7 |  |
| C[C@@H](NC(=O)c1ccccc1)C(=O)O | 0.27 | 3.2 M⁻¹ s⁻¹ |  |  |
| COC(=O)CNC(=O)[C@@H](NC(=O)[C@H](Cc1ccc(O)cc1)NS(=O)(=O)c1cccc2c(N(C)C)cccc12)C(C)C (Dansyl-Tyr-Val-Gly-OMe) |  |  |  | Kis [5]: 54 µM |
| O=C(O)CNC(=O)c1ccc([N+](=O)[O-])cc1 | 4.2 | 8.9 ×10³ /M/s | 1.4 |  |
| O=C(O)CNC(=O)C1CC1c1ccccc1 (stereo not given) | 10 | 1.1 ×10⁴ /M/s | 1.8 |  |
| COc1ccc(C(=O)NCC(=O)O)cc1 | 5.3 | 6.4 ×10³ /M/s | 1 |  |
| O=C(O)CSC(=S)c1ccccc1 |  |  |  | Kis [5]: 39 µM; Kis [6]: 49 µM; inhibition [4]: < 5% |
| Nc1ccccc1C(=O)NCC(=O)O | 4.2 | 2.9 ×10³ /M/s | 0.5 |  |
| O=C(NC(CSC(=O)c1ccccc1)C(=O)O)c1ccccc1 (single isomer, unassigned) |  |  |  | inhibition [4]: < 5% |
| O=C(N[C@H](CO)C(=O)O)c1ccccc1 |  |  |  | inhibition [4]: < 5% |
| O=C(O)CNC(=O)CCc1ccccc1 | 9.9 | 1.1 ×10⁴ /M/s | 1.8 |  |
| O=C(NO)c1ccccc1O |  |  |  | inhibition [4]: < 5% |
| O=C(O)CNC(=S)CCc1ccccc1 | 1.6 | 4.2 ×10⁴ /M/s | 6.8 |  |
| O=C(O)CNC(=O)c1cccc(Cl)c1 | 7.8 | 3.6 ×10³ /M/s | 0.6 |  |
| O=C(O)CNC(=S)Nc1ccccc1 |  |  |  | inhibition [4]: < 5% |
| CC(=O)NCC(=O)NCC(=O)O | 8.9 | 5.9 ×10³ /M/s | 1 |  |
| O=C(O)CNC(=O)CCCCCc1ccccc1 | 11 | 2 ×10⁵ /M/s | 32 |  |
| O=C(NCC[C@H](O)C(=O)O)OCc1ccccc1 |  |  |  | inhibition [4]: < 5% |
| O=C(O)CNC(=O)CSc1ccccc1 | 4.6 | 2.5 ×10⁴ /M/s | 4 |  |
| O=C(O)CNC(=O)c1ccccc1O | 4.9 | 7.1 ×10³ /M/s | 1.1 |  |
| CC(C)(C)OC(=O)NCC(=O)O | 6.3 | 1.7 ×10³ /M/s | 0.3 |  |

| SMILES | Vmax(app) [1] [s⁻¹] | Ratio [2] | Activity [3] | also measured |
| --- | --- | --- | --- | --- |
| CC(C)CCC(=O)NCC(=O)O | 6.6 | 2.3 ×10⁴ /M/s | 3.7 |  |
| O=C(O)CNC(=O)c1cccs1 | 9.3 | 6 ×10³ /M/s | 1 |  |
| O=C(O)CNC(=O)CNC(=O)c1ccccc1 (Bz-Gly-Gly-OH) | 12 | 1.6 ×10⁵ /M/s | 26 |  |
| CC(C)C[C@H](NC(=O)[C@@H]1CCCN1)C(=O)NCC(=O)NO (H-Pro-Leu-Gly-{NHOH}) |  |  |  | inhibition [4]: < 5% |
| O=C(O)CNC(=O)CNC(=O)c1ccc([N+](=O)[O-])cc1 | 8.7 | 7.6 ×10⁴ /M/s | 12 |  |
| CC(C)[C@H](NC(=O)[C@H](Cc1ccc(O)cc1)NS(=O)(=O)c1cccc2c(N(C)C)cccc12)C(=O)N[C@H](C)C(=O)O (Dansyl-Tyr-Val-[dA]-OH) | 0.91 | 3 ×10⁴ /M/s |  |  |
| O=C(O)COC(=O)Nc1ccccc1 |  |  |  | inhibition [4]: < 5% |
| O=C(O)CNC(=O)c1ccccc1I | 3.1 | 9.1 ×10² /M/s | 0.1 |  |
| CC(SC(=S)c1ccccc1)C(=O)O (racemic) |  |  |  | inhibition [4]: < 5% |
| CC(C)(C)OC(=O)NCC(=O)NCC(=O)O (Boc-Gly-Gly-OH) | 7.5 | 2.5 ×10⁴ /M/s | 4 |  |
| O=C(O)CNC(=O)c1cccnc1 |  |  | 0.7 |  |
| O=C(O)CNC(=O)Nc1ccccc1 | 9.7 | 2.7 ×10⁴ /M/s | 4.4 |  |
| CC(C)SCC(=O)NCC(=O)O | 1.8 | 8.2 ×10³ /M/s | 1.3 |  |
| CC(C#N)(CCC(=O)O)SC(=S)c1ccccc1 (stereo not given) |  |  |  | inhibition [4]: < 5% |
| O=C(O)CSC(=S)CCc1ccccc1 |  |  |  | Kis [5]: 9.4 µM; Kis [6]: 30 µM; inhibition [4]: < 5% |
| O=C(O)CNC(=O)CCCCCCCc1ccccc1 | 8 | 7.6 ×10⁴ /M/s | 12 |  |
| NCC(=O)NNC(=O)OCc1ccccc1 |  |  |  | inhibition [4]: < 5% |
| O=C(O)CNC(=O)CCCc1ccccc1 | 11 | 7 ×10⁴ /M/s | 11 |  |
| Cc1ccc(C(=O)NCC(=O)O)cc1 | 5.7 | 3.2 ×10³ /M/s | 0.5 |  |
| O=C(O)CSC(=S)Nc1ccccc1 |  |  |  | IC50 [4]: 3.5 mM |
| O=C(O)CNC(=O)c1ccco1 | 7.5 | 2.8 ×10³ /M/s | 0.5 |  |
| CCc1ccc(C(=O)NCC(=O)O)cc1 | 3.6 | 3.1 ×10³ /M/s | 0.5 |  |
